Screens from PubChem.
Many of the other results were omitted from the sample, so hits are more common in it than they were.
GSK3A inh – blockers of GSK3A enzyme activity – biochemical, luminescence, cell-free homogeneous, HTS, primary screen. GSK-3 alpha kinase, ADP-Glo luminescence, 60 min. inhibition, % at 10 µM. actives 0.1% (n = 320,000). AID 2650, 2010;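 active means more than half of replicates show inhibition above 20%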;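 further: GST-tagged GSK-3 alpha with peptide substrate and 25 µM ATP; 0% = DMSO neutral wells and 100% = GW8510 positive control wells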
STK33 kinase inh – inhibitors of purified STK33 kinase, primary screen, biochemical, ADP-Glo luminescence, homogeneous, cell-free; actives 0.073% (n = 320,000); MBP phosphorylation; Serine/threonine-protein kinase 33 (Homo sapiens), Q9BYT3; inhibition, % at 10 µM; AID 2661, 2010;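 active means inhibition at or above 25%, using the most active replicate where run in duplicate; inactive means inhibition below 25%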
GSK3beta inhib – human GSK3beta kinase inhibitors, primary screen, biochemical, cell-free homogeneous, HTS; activity score (negative = inhibition), % at 10 µM; Glycogen synthase kinase-3 beta (Homo sapiens), P49841; GST-GSK3beta kinase, ADP-Glo luminescence, 60 min; hits give low values; actives 0.038% (n = 300,000); AID 2097, 2009;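 active means more than half of replicate wells score below -50%, meaning over 50% inhibition versus plate controls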;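 further: 0% = median DMSO wells and -100% = median GW8510 positive control wells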
Target sequence (P49841 whole entry, looked up): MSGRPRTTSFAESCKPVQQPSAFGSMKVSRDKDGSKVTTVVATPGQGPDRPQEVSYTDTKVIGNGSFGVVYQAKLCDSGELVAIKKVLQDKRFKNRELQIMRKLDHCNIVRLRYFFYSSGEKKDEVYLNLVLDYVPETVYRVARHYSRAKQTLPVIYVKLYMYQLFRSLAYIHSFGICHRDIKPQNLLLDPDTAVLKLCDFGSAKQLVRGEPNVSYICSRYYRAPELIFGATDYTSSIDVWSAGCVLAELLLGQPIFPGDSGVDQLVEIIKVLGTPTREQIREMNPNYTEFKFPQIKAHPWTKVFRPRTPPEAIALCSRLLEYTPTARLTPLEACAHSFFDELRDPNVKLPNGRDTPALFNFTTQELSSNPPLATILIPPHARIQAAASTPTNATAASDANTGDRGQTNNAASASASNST
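Assay system: GST-tagged human GSK3beta kinase, cell-free; Input: 1.6 ng GSK3beta; Medium: Tris/MgCl2 kinase buffer; Timing: 60 min enzyme reaction, room temperature; Signal: ADP-Glo luminescence quantifying ADP generated by kinase; Evaluation: score relative to plate controls; Benchmarks: DMSO neutral wells and GW8510 at 20 µM as positive.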
DYRK1A inh – rat Dyrk1A kinase inhibitors, primary screen, biochemical, single point, plate reader; Dual specificity tyrosine-phosphorylation-regulated kinase 1A (Rattus norvegicus), Q63470; actives 0.43% (n = 310,000); inhibition, % at 12.5 µM; ADP-Glo luminescence, NFATc1 peptide; in the data active means inhibition above about 50%;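 further: plate controls were vehicle with enzyme for no effect and no enzyme for full effect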
CDK5 inh – inhibitors of human CDK5/p35 kinase, primary screen, biochemical, single concentration | actives 0.01% (n = 330,000) | inhibition, % at 10 µM | Cyclin-dependent kinase 5 (Homo sapiens) + Cyclin-dependent kinase 5 activator 1 (Homo … | Recombinant CDK5/p35, ADP-Glo luminescence, 60 min | AID 488839, 2010;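 active means highest replicate inhibition of at least 50% and at least 75% of replicates reaching 50%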;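 further: plate controls were DMSO neutral control for no effect and GW8510 at 10 µM for full effect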
Dyrk1A artifact – ADP-Glo luciferase interference without Dyrk1A, dose response, artefact control for Dyrk1A inhibitor project, biochemical, luminescence, cherry-pick, set 02 | shares compounds with DYRK1A inh | ADP-Glo luciferase artifact assay, no Dyrk1A | AC50, µM (highest dose often 12 µM), without a hit: at the top dose activity change, negative = inhibition | 1,300 tested, under 10 active | AID 588348, 2011;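 active means fitted half-maximal dose AC50 no more than ten times the top valid tested dose, with luminescence dropping as dose rises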
* hit, by the source's call; . = not tested or not shown; + = active, no number.

SMILES	GSK3A inh	STK33 kinase inh	GSK3beta inhib	DYRK1A inh	CDK5 inh	Dyrk1A artifact
COc1ccc2c3c([nH]c2c1)C(C)NCC3 (stereo not drawn)	1	0	2	74*	2	9%
COc1cc2c(cc1O)C[C@H]1c3c(cc(O)c(OC)c3-2)CCN1C	14	3	.	71*	4	9%
ClCCN1CCN(c2ccnc3cc(Cl)ccc23)CC1	86*	2	-5	5	3	.
CN1CCc2cc(O)cc3c2[C@H]1Cc1ccc(O)c(O)c1-3	17	5	-9	14	1	.
OC[C@H]1O[C@@H](n2cnc3cc(Cl)c(Cl)cc32)[C@H](O)[C@@H]1O	3	5	.	74*	.	12%
CN1CCc2nc3sc(C#N)c(N)c3c(-c3cccs3)c2C1	95*	4	-6	51*	1	6%
CC(=O)N1Cc2cnnn2-c2ccccc2C1(C#N)Cc1ccccc1 (stereo not drawn)	.	.	.	.	1	.
COc1ccc2[nH]c3c(c2c1)CCNC3C (stereo not drawn)	-2	0	-6	-2	-1	.
O=c1c2ccccc2[nH]c(=S)n1-c1cccnc1	-3	0	-1	.	.	.
COC(=O)C1=C(c2ccc(Cl)c(C(F)(F)F)c2)C[C@@H]2CC[C@H]1N2C(=O)NCCOc1ccc(OC)cc1	-2	-2	.	57*	0	10%
N#C/C(=C\c1ccc(O)cc1)C(=O)O	.	.	.	76*	0	12%
CCCCn1c(O)c(C=NCCCn2ccnc2)c(=O)[nH]c1=O	68*	0	0	-6	0	.
CCCCn1c(O)c(C(CC)=NCCCn2ccnc2)c(=O)[nH]c1=O	43	0	-20	.	.	.
NC(=O)CSc1nnc([C@@H](N)Cc2c[nH]c3ccccc23)o1	52*	0	-4	-6	1	.
COc1cc2occc2c2oc(=O)ccc12	1	0	1	20	-2	.
CC(=O)OCC12CC(OC(=O)CC(C)C)C(C)=CC1OC1C(O)C(OC(C)=O)C2(C)C12CO2 (stereo not drawn)	.	.	.	-3	1	.
Cc1ccc(CN2CCC3CCC(C3)C2)c(O)c1 (stereo not drawn)	.	.	.	.	0	.
CCc1nccc2c1[nH]c1ccccc12	2	1	-3	59*	3	6%
Cc1nccc2c1[nH]c1ccccc12	1	1	-3	76*	2	8%
COc1ccc2c(c1)/C(=C/c1cnc[nH]1)C(=O)N2	81*	58*	-89*	83*	+	15%
O=C1CN=C(c2ccccc2)c2ccccc2N1	9	0	-1	1	4	.
CC(CCN1CC1)=NNC(=O)Nc1cccc2ccccc12	.	.	.	.	-7	.
Cn1ncnc2c(=O)n(C)c(=O)nc1-2	23	-2	-29	68*	0	.
Cc1cccc(-n2c(O)c(/C=C3/C(c4ccccc4)=Nc4ccccc43)c(=O)[nH]c2=O)c1	3	1	1	60*	0	10%
CC12C=CC(=O)CC1CCC1C2CCC2(C)C(O)C(O)CC12 (stereo not drawn)	.	.	.	14	1	.
SMILES	GSK3A inh	STK33 kinase inh	GSK3beta inhib	DYRK1A inh	CDK5 inh	Dyrk1A artifact
CC(C)[N+]12CCC(CC1)C(C(O)(c1ccccc1)c1ccccc1)C2 (stereo not drawn)	0	-1	-3	0	-6	.
COC(=O)C1=C(C(=O)OC)C2OC1c1cc3ccccc3cc12	.	.	.	3	7	.
COC(=O)C1=C(c2ccc(F)cc2OCc2ccccc2)C[C@@H]2CC[C@H]1N2C(=O)NCc1ccccc1	-1	1	.	52*	0	6%
O=C1NC2C(O)C(O)C(O)C(O)C2c2cc3c(c(O)c21)OCO3 (stereo not drawn)	.	.	.	2	-1	.
N#CC1c2ccccc2-n2nncc2CN1Cc1cc(Cl)cc(Cl)c1 (stereo not drawn)	.	.	.	.	0	.
CN1CCc2cc3c(c4c2C1Cc1ccccc1-4)OCO3 (stereo not drawn)	5	2	-18	67*	3	9%
Nc1ncc([N+](=O)[O-])s1	-1	1	.	.	-1	.
N/C(=N\N=C/c1ccc(-c2ccc(O)c(C(=O)O)c2)o1)N[N+](=O)[O-]	6	7	3	83*	-4	5%
CCc1cc2c(s1)NC(=O)CN=C2c1cccs1	76*	0	0	0	-1	.
O=c1[nH]sc2cc(F)ccc12	.	.	1	.	1	.
NC(=O)c1ccc(N)nc1	.	.	.	4	0	.
CCCCn1c(O)c(C(C)=NCCCn2ccnc2)c(=O)[nH]c1=O	54*	1	-3	1	0	.
Cc1ccc2c(c1)C1C[N+](C)(CC(=O)c3ccc(Cl)cc3Cl)CCC1N2C(=O)c1ccc(F)cc1 (stereo not drawn)	10	0	.	.	1	.
C=C1C(O)[C@@H]2O[C@]3(CC[C@H](/C=C/C(C)[C@@H]4CC(C)=CC5(O[C@H](C[C@@](C)(O)C(=O)O)CCC5O)O4)O3)CC[C@H]2O[C@@H]1C(O)CC(C)[C@H]1OC2(CCCCO2)CCC1C (stereo partly drawn)	0	0	.	.	.	.
Oc1cc(O)cc(/C=C/c2ccc(O)cc2O)c1	22	54*	.	.	3	.
Cc1ccccc1-n1c(O)c(/C=C2/C(c3ccccc3)=Nc3ccccc32)c(=O)[nH]c1=O	-7	0	-1	2	-1	.
CCN(CC)C(=O)c1ccc(NC(=O)CCCSc2ccccc2)cc1	-5	-1	0	-2	-1	.
O=C1Nc2ccccc2/C1=C/c1nc2ccccc2c(=O)n1-c1ccc(O)cc1	1	0	1	-1	-2	.
O=C1Nc2ccccc2/C1=C/c1cnc[nH]1	79*	37*	-23	40	102*	.
c1ccc2c(c1)[nH]c1cnccc12	0	4	-1	69*	2	8%
Cc1[nH]c2ccccc2c1/C=N/O	0	0	2	34	2	.
COc1cc2ccc(=O)oc2c2ccoc12	1	-1	-1	59*	2	7%
CCN(CC)C(=O)c1ccc(NC(=O)Nc2ccccc2F)cc1	29	28*	-34	40	38	.
